Assay results taken from ChEMBL document CHEMBL4725434, “Discovery of Selective, Covalent FGFR4 Inhibitors with Antitumor Activity in Models of Hepatocellular Carcinoma” (ACS Med Chem Lett, 2020).
Active and inactive are the calls of the source. The calls are words filed in the database; no cut-off is given here.

How the values were obtained:
[1] = Clearance in mouse at 3 mg/kg, iv; assay type: ADME, organism-based; conditions: in vivo
[2] = Clearance in rat at 3 mg/kg, iv; assay type: ADME, organism-based; conditions: in vivo
[3] = Clearance in cynomolgus monkey at 3 mg/kg, iv; assay type: ADME, organism-based, Macaca fascicularis; conditions: in vivo
[4] = Volume of distribution at steady state in mouse at 3 mg/kg, iv; assay type: ADME, organism-based; conditions: in vivo, read-out: Vdss
[5] = Volume of distribution at steady state in rat 3 mg/kg, iv; assay type: ADME, organism-based; conditions: in vivo, read-out: Vdss
[6] = Volume of distribution at steady state in cynomolgus monkey at 3 mg/kg, iv; assay type: ADME, organism-based, Macaca fascicularis; conditions: in vivo, read-out: Vdss
[7] = Half life in mouse at 3 mg/kg, iv; assay type: ADME, organism-based; conditions: in vivo
[8] = Half life in mouse at 10 mg/kg, po; assay type: ADME, organism-based; conditions: in vivo
[9] = Half life in rat at 3 mg/kg, iv; assay type: ADME, organism-based; conditions: in vivo
[10] = Half life in rat at 10 mg/kg, po; assay type: ADME, organism-based; conditions: in vivo
[11] = Half life in cynomolgus monkey at 3 mg/kg, iv; assay type: ADME, organism-based, Macaca fascicularis; conditions: in vivo
[12] = Half life in cynomolgus monkey at 10 mg/kg, po; assay type: ADME, organism-based, Macaca fascicularis; conditions: in vivo
[13] = Cmax in mouse at 10 mg/kg, po; assay type: ADME, organism-based; parameters: route oral, dose 10 mg/kg; conditions: in vivo
[14] = Cmax in rat at 10 mg/kg, po; assay type: ADME, organism-based; parameters: route oral, dose 10 mg/kg; conditions: in vivo
[15] = AUC in rat at 3 mg/kg, iv; assay type: ADME, organism-based; parameters: dose 3 mg/kg; conditions: in vivo
[16] = AUC in rat at 10 mg/kg, po; assay type: ADME, organism-based; parameters: dose 10 mg/kg; conditions: in vivo
[17] = AUC in mouse at 3 mg/kg, iv; assay type: ADME, organism-based; parameters: dose 3 mg/kg; conditions: in vivo
[18] = AUC in mouse at 10 mg/kg, po; assay type: ADME, organism-based; parameters: dose 10 mg/kg; conditions: in vivo
[19] = AUC in cynomolgus monkey at 3 mg/kg, iv; assay type: ADME, organism-based, Macaca fascicularis; parameters: dose 3 mg/kg; conditions: in vivo
[20] = AUC in cynomolgus monkey at 10 mg/kg, po; assay type: ADME, organism-based, Macaca fascicularis; parameters: dose 10 mg/kg; conditions: in vivo
[21] = Oral bioavailability in rat 10 mg/kg; assay type: ADME, organism-based; conditions: in vivo
[22] = Oral bioavailability in mouse at 10 mg/kg; assay type: ADME, organism-based; conditions: in vivo
[23] = Oral bioavailability in cynomolgus monkey at 10 mg/kg; assay type: ADME, organism-based, Macaca fascicularis; conditions: in vivo
[24] = system: Huh-7; experiment: Antitumor activity against human Huh7 cells xenografted in po dosed SCID mouse sorafenib-resistance established model assessed as tumor regression measured after 11 days relative to untreated control; assay type: functional, organism-based; conditions: time 11.0 day
Procedure, shortened: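 Huh7 tumors grown subcutaneously in SCID mice were made sorafenib-resistant by oral sorafenib at 100 mg/kg daily for […]. Oral dosing was then given at 10, 30 or 100 mg/kg BID for 11 days. Sorafenib 100 mg/kg once daily was the comparator arm. Read-out was tumor growth as %ΔT/ΔC.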

[25] = system: FGFR4 (Homo sapiens); experiment: In vivo receptor occupancy at FGFR4 in human Huh7 cells xenografted SCID mouse orthotopic model at 100 mg/kg, po qd after 10 hrs relative to control
[26] = system: Hep 3B2; experiment: Antitumor activity against human Hep3B cells xenografted in SCID mouse orthotopic model assessed as inhibition of tumor regression at 100 mg/kg, po bid measured after 28 days relative to control; conditions: time 28.0 day
[27] = system: Huh-7; experiment: Antitumor activity against human Huh7 cells xenografted in po dosed SCID mouse sorafenib-resistance established model assessed as tumor regression at 30 mg/kg, po bid for 11 days relative to untreated control; conditions: time 11.0 day
[28] = system: Huh-7; experiment: Antitumor activity against human Huh7 cells xenografted in po dosed SCID mouse sorafenib-resistance established model assessed as tumor regression at 100 mg/kg, po bid for 11 days relative to untreated control; conditions: time 11.0 day

clearance [1]: 17.2 mL/min/kg | clearance [2]: 9 mL/min/kg | clearance [3]: 8.4 mL/min/kg | Vd [4]: 0.63 L/kg | Vd [5]: 0.3 L/kg | Vd [6]: 1.1 L/kg | t1/2 [7]: 2.1 h | half-life [8]: 1.8 h | t1/2 [9]: 2.1 h | half-life [10]: 3.2 h | t1/2 [11]: 4.8 h | half-life [12]: 2 h | Cmax [13]: 423 ng/mL | Cmax [14]: 588 ng/mL | AUC [15]: 5610 ng·h/mL | AUC [16]: 2230 ng·h/mL | AUC [17]: 2910 ng·h/mL | AUC [18]: 2960 ng·h/mL | AUC [19]: 6420 ng·h/mL | AUC [20]: 5660 ng·h/mL | bioavailability [21]: 12% | bioavailability [22]: 20% | bioavailability [23]: 27%
Compound: C=CC(=O)N[C@H]1COC[C@H]1Nc1ncc2cc(-c3c(Cl)c(OC)cc(OC)c3Cl)c(=O)n(C)c2n1
Activity [24]: inactive | Activity [25]: >80% | Activity [26]: Active | Activity [27]: Active | Activity [28]: Active
